Test results from PMC5766413 (European journal of pharmacology, 2017).
Where two headings read alike, the source gives them in different places.

Tests used:
[1] = test system: blood pressure of anesthetized, acutely spinalized rats; experiment: Blood pressure; format: in vivo, rat; details: up to 30 μg/kg IV and 300 μg/kg SC
Procedure, shortened: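 Female rats were anesthetized with urethane (1.2–1.4 g/kg SC) and kept at 37°C, with the spinal cord transected at T9–T10 at least 60 min before dosing. Test compound was given in 0.9% saline IV (200 μl plus 300 μl saline flush) or SC, vehicle first. Blood pressure was recorded continuously via the carotid artery, with heart rate derived off line from that signal. Values are change from the pre-dose baseline; one-way ANOVA.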

[2] = test system: colorectum of anesthetized, acutely spinalized rats; experiment: Colorectal manometry with balloon catheter; format: in vivo, rat
Procedure, shortened: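 Urethane-anesthetized (1.2–1.4 g/kg SC) female rats, cord cut at T9–T10 ≥60 min before dosing, 37°C. Rectal balloon catheter was inflated in 0.1–0.2 ml saline steps to a steady 15–20 mmHg (0.3–0.7 ml total). Vehicle, then ascending SC doses in saline, 20–45 min apart. Pressure AUC over 0–5 min per dose; duration of raised activity noted; mean + S.D., ANOVA with Dunnett's test.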

[3] = test system: blood pressure of guinea pigs; details: intra-arterial, ref Beattie et al, 1993; cited from earlier work
NK2 over NK1 receptors = details: ref Rupniak et al, unpublished results; cited from earlier work
[4] = test system: bladder of anesthetized, acutely spinalized rats; format: in vivo, rat
Procedure, shortened: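 Acutely spinalized (T9–T10, ≥60 min earlier), urethane-anesthetized female rats. Capacity was taken as the mean of three saline fills (0.04–0.1 ml/min, urethra open) until leak. Meatus then clamped, bladder held at 70% capacity; vehicle and ascending IV or SC doses ≥20 min apart. Contraction defined as ≥5 mmHg above baseline within 5 min; onset, time to peak, 30-min AUC and response duration; mean + S.D.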

[5] = test system: human detrusor muscle strips; details: relative to KCL; ref Palea et al, 1996; cited from earlier work
[6] = test system: anesthetized, acutely spinalized rats; experiment: Other pharmacodynamic observations; format: in vivo, rat
Procedure, shortened: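 In urethane-anesthetized female rats with T9–T10 cord transection ≥60 min before dosing, vehicle then ascending IV, SC or IM doses of test compound in 0.9% saline were given. Changes in skin color (ear and paw flushing), salivation and lacrimation were recorded when present; respiration was watched visually for obvious changes.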

NK1 receptor [7] = details: minipigs; ref unpublished observations; cited from earlier work
NK1 receptor [8] = details: monkeys; ref unpublished observations; cited from earlier work
NK1 receptor [9] = details: dogs; ref unpublished observations; cited from earlier work

Compound | Blood pressure effect [1] | Duration of action on colorectal pressure ([2]; SC 100 and 300 μg/kg) [min] | Increase in colorectal pressure ([2]; SC, highest doses tested were 100 and 300 μg/kg) | Blood pressure effect [3] | Selectivity for NK2 over NK1 receptors (NK2 over NK1 receptors) [fold] | Duration of the bladder pressure response ([4]; 1 μg/kg IV, N=3, mean ± S.D.) [min] | Duration of the bladder pressure response ([4]; 300 μg/kg SC, N=4 for GR 64349, N=11 for LMN-NKA, mean ± S.D.) [min] | Onset of the increase in bladder pressure ([4]; 0.01–10 μg/kg IV and 1–300 μg/kg SC) [min] | Maximal contraction of detrusor muscle strips [5] | Respiration (visual observation, words) ([6]; LMN-NKA up to 300 μg/kg SC or IM, NKA and GR 64349 at the doses tested) | Flushing ([6]; NKA at similar, GR 64349 at higher doses compared to LMN-NKA) | Effect on transient hypotension after IV injection of NKA and LMN-NKA (NK1 receptor [7]) | Effect on transient hypotension after IV injection of NKA and LMN-NKA (NK1 receptor [8]) | Effect on transient hypotension after IV injection of NKA and LMN-NKA (NK1 receptor [9])
[Lys^3,Gly^8-R-gamma-lactam-Leu^9]-NKA(3–10) [GR 64349] | No significant blood pressure changes | 20 to 25 | only at the highest doses tested | transient drop in blood pressure | > 250 | 1.5 ± 0.07 | 23.9 ± 12.22 | < 1 | equivalent to maximal KCL-induced contractions | No obvious changes in respiration | transient flushing of the ears and paws | – | – | –
spantide I | – | – | – | – | – | – | – | – | – | – | – | blocked | blocked | blocked
COc1ccccc1CN[C@H]1CCCN[C@H]1c1ccccc1 [CP-99,994] | – | – | – | – | – | – | – | – | – | – | – | blocked | blocked | blocked
